# NR2E3 ag-1 = human photoreceptor-specific nuclear receptor agonism; inhibition of corepressor binding, % at 3.98 µM; CHO-S Gal4-NCOR/VP16-NR2E3 two-hybrid, luciferase; Q9Y5X4; 360,000 tested, 0.35% active;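 active = inhibition above the mean of all tested compounds plus 3 SD, cut at about 70% in these data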;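 note: 0% = DMSO with NR2E3 transfected cells and 100% = cells lacking NR2E3 construct; higher means lower luciferase signal from less NR2E3 corepressor binding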
# NR2E3 ag-2 = NR2E3 (human) agonism; Q9Y5X4; GST-NR2E3/biotin-RetCOR TR-FRET, 1536-well; inhibition of corepressor binding, % at 4.78 µM; 320,000 tested, 0.12% active; AID 2300;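 active = percent inhibition above the cutoff of mean plus 3 SD of all tested compounds, set per screening campaign, cut at about 20% in these data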;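 note: 0% = DMSO wells and 100% = biotin wells as full block of FRET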
#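 Test system: GST-NR2E3 and biotin-RetCOR proteins | Quantity: 1.35 nM GST-tagged NR2E3 final | Medium: Tris pH 7.5 | Also added: 7 nM biotin-RetCOR | Dosing: Compound at 4.8 µM, single dose | Timing: 5 h at 4 °C | Detection: Time-resolved FRET | Read-out basis: Percent inhibition | Benchmarks: Biotin wells as high control, 0.6% DMSO wells as low control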
# KLK7 zymogen act = proKLK7 (human) activation, primary screen | P49862 | purified proKLK7, EDANS-DABCYL substrate fluorescence; 100% is mature enzyme control, 0% vehicle | activation, % at 7 µM | 370,000 tested, 0.9% active | AID 652039;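 active = activation above the mean of all tested compounds plus 3 SD, computed per campaign excluding outliers beyond control limits, cut at about 13% in these data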
# Target sequence (P49862 whole entry, looked up): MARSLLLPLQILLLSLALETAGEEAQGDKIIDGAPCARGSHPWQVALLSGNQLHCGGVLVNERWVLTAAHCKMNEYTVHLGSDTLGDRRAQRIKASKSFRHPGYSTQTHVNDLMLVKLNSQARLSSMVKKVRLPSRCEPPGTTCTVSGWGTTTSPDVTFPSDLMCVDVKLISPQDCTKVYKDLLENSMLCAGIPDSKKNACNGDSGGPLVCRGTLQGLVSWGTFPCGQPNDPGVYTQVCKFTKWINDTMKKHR
# GASC-1 inh = inhibitors of human GASC-1 (JMJD2C) demethylase | AID 2099 | 330,000 tested, 0.069% active | inhibition, % at 2.35 µM | GST-JMJD2C(1-420) H3K9me3 demethylation, DELFIA europium | Q9H3R0;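 active = more than half of a compound's replicate wells show inhibition beyond 50%, single wells judged on their own value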;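 note: signal counts dimethyl H3K9 product captured on neutravidin plate; 0% = median of DMSO wells and 100% = 0.3 times that DMSO median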
# Target sequence (Q9H3R0 1-420 limits assumed): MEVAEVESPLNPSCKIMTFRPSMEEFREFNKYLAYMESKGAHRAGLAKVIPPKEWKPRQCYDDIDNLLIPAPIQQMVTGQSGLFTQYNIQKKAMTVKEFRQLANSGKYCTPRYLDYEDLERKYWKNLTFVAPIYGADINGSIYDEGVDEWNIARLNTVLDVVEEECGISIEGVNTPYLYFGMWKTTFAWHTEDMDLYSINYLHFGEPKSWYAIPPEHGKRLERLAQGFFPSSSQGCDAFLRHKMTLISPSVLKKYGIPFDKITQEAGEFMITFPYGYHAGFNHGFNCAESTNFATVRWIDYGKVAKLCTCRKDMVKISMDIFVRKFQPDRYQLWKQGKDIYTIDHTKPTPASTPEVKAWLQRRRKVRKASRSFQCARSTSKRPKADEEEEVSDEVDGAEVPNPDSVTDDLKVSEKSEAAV
# ADAM17 inh = ADAM17 inhibition, QFRET primary screen; recombinant ADAM17, EDANS/DABCYL FRET peptide cleavage; AID 720648; inhibition, % at 6.95 µM; P78536; 370,000 tested, 0.83% active;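 active = inhibition above the mean of compounds lying between control limits plus 3 SD, set per campaign, cut at about 8.5% in these data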;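 note: 0% = DMSO-only wells as the low control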
# ADAM10 inh = ADAM10 inhibition, QFRET primary screen. O14672. recombinant ADAM10, EDANS/DABCYL FRET peptide cleavage, 3 h. inhibition, % at 7 µM. 370,000 tested, 0.62% active;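 active = inhibition above a per-campaign cutoff equal to the mean of compounds falling between control-based bounds plus 3 SD, cut at about 20% in these data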;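 note: 0% = DMSO wells while the 100% control is not disclosed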
# KLK7 act conf = proKLK7 activation, confirmation; purified proKLK7, EDANS-DABCYL substrate fluorescence; scaled: vehicle 0, mature enzyme 100; 3,200 tested, 68% active; activation, % at 7 µM; shares compounds with KLK7 zymogen act; AID 686949;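 active = activation, as change over the incubation, above the mean of all tested compounds plus 3 SD, cut at about 13% in these data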
# EDANS-DABCYL int = fluorescence interference counter-screen for KLK7 activators. shares compounds with KLK7 zymogen act. EDANS-DABCYL substrate fluorescence interference, no enzyme, 4 h; solvent 0%, active enzyme control 100%. activation, % at 7 µM. 3,200 tested, 80% active. AID 686952;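 active = activation above the all-compound mean plus 3 SD, ignoring values outside control-based bounds, cut at about 4.8% in these data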;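 note: value is the 4 h activation minus the activation read at time zero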
# K7 EDANS ctr = optically interferes with EDANS-DABCYL fluorescence, kallikrein-7 activator counter-screen; 250 tested, 20% active; EDANS-DABCYL peptide fluorescence interference, no enzyme; shares compounds with KLK7 zymogen act; EC50, µM;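 active = compounds that raise the fluorescence signal in this interference counterscreen, with EC50 at or below 10 µM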;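 note: intact quenched peptide substrate alone read at 355 nm excitation and 520 nm emission; signal is fluorescence gain from T0 to T4 after four hours at room temperature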
# The depositor's hits bear a star; i = inactive; · = not tested or not shown. In the library only some 2.5% were active in any assay of this set; here they are far more common.
SMILES,NR2E3 ag-1,NR2E3 ag-2,KLK7 zymogen act,GASC-1 inh,ADAM17 inh,ADAM10 inh,KLK7 act conf,EDANS-DABCYL int,others
Cc1ccccc1OCCC(=O)Nc1ccc(N2CCOCC2)cc1N1CCOCC1,-31,-2,0,-39,-1,1,·,·,
CCOC(=O)c1cc(CC)sc1NC(=O)COC(=O)c1cc[n+]([O-])cc1,-4,3,0,0,0,-2,·,·,
Cn1c(=O)c2c(-c3ccccc3)n(-n3cnnc3)cc2n(C)c1=O,4,-3,14*,-3,-4,-3,1,6.8*,
O=C(CCNC(=O)c1ccc([N+](=O)[O-])cc1)NCCC1=CCCCC1,9,0,-1,5,-7,-4,·,·,
CC(C)(N[C@@H](Cc1c[nH]c2ccccc12)C(=O)NCCc1c[nH]c2ccccc12)C(=O)NC1CCCCC1,·,·,·,·,3,6,·,·,
CCOC(=O)c1c(NC(=S)Nc2ccc(Cl)cc2)sc2c1CCN(C)C2,-17,-2,18*,8,-25,-94,20*,21*,
CCOC(=O)N1CCC2(CC1)CC(=O)c1c(ccc3oc(C(=O)O)c(C)c13)O2,22,4,18*,-4,-449,i,46*,34*,K7 EDANS ctr=>70
Cc1ccc(/C=C/c2nc3ccccc3[nH]2)o1,-82,-3,21*,2,-55,-158,31*,30*,
COC(=O)CSc1nc(C)cc(C)c1C#N,-15,-3,58*,1,-18,-46,125*,121*,
COCCn1c(=O)[nH]c(=O)c2c(C(F)(F)F)cc(-c3cccs3)nc21,1,-2,31*,0,i,i,-13,-34,
Nc1nc2ncccc2cc1C(=O)NC1CC1,·,·,25*,·,i,i,28*,27*,
Cc1ccc(SCCOCCN2CCc3ccccc3C2)cc1,13,3,0,12,-2,-7,·,·,
CC(C)OC(=O)NCCOC(=O)Nc1cccc(Cl)c1,43,1,0,0,-1,4,·,·,
N#Cc1c(=O)c2nc(NCc3ccccc3)ncc2n2ccccc12,11,-5,19*,3,-103,-402,24*,26*,
Cc1cc2[nH]c(=O)c(=O)[nH]c2cc1S(=O)(=O)NCc1ccccc1,-4,2,23*,6,-188,i,4,6.0*,
COC(=O)[C@]12C[C@H](CC(=O)NCc3cccc4ccccc34)C(=O)N(Cc3cccc4ccccc34)C1=C[C@H](C(C)(C)C)O[C@@H]2C,·,·,0,·,3,8,·,·,
CCc1cc(=O)oc2c3c(cc(OCC(=O)NCCCn4ccnc4)c12)OC(C)(C)CC3,-8,2,8,-14,i,i,·,·,
Cc1ccccc1Cn1cc(COC(=O)NCCc2ccccc2)nn1,·,·,1,·,-1,0,·,·,
C=CCn1c(N)c(C(=O)OCCC)c2nc3ccccc3nc21,17,0,60*,1,i,i,52*,50*,
CCN(CC)CC(=O)N1CCCC(N2CCN(c3cccc(C(F)(F)F)c3)CC2)C1 (stereo unspecified),-16,4,0,-3,-2,1,·,·,
Nc1ccc(-c2ccc(C(=O)O)s2)cn1,-54,6,19*,-11,i,i,73*,82*,
CCC1CN(C)C2Cc3c([nH]c4ccccc34)C(=O)CC1C2C(=O)OC (stereo unspecified),-31,1,13*,-17,-59,-242,7,8.1*,
Nc1c(Cl)ncnc1NCc1ccccc1,11,0,0,3,-4,3,·,·,
CCOc1ccc(C(=O)NC(=S)N(Cc2ccccc2)Cc2ccccc2)cc1,15,2,-1,4,2,13,·,·,
COC(=O)c1c(-c2ccc(Br)cc2)csc1NC(=O)Cc1ccc(OC)c(OC)c1,8,-2,-1,2,2,13,·,·,
SMILES,NR2E3 ag-1,NR2E3 ag-2,KLK7 zymogen act,GASC-1 inh,ADAM17 inh,ADAM10 inh,KLK7 act conf,EDANS-DABCYL int,others
CC(=O)Nc1ccc(NC(=O)c2cc(=O)c3ccc(C)cc3o2)cc1,-26,1,15*,-2,-2,6,0,1,
O=C(c1cccc(C(F)(F)F)c1)N1CC[C@H]2[C@H](CCCN2Cc2ccccc2)C1,·,·,-1,·,-3,-7,·,·,
COc1ccc2[nH]c(=O)c(CN(C(C)=O)c3ccc(C)c(C)c3)cc2c1,-28,1,0,0,-46,-118,·,·,
CCNC(=S)N1CCc2cc(OC)c(OC)cc2C1COc1ccccc1OC (stereo unspecified),-15,1,58*,-3,-129,-387,30*,36*,
CCCC(=O)Nc1ccc(S(=O)(=O)Nc2cc(OC)ncn2)cc1,8,·,0,-2,-2,5,·,·,
O=C1C(=O)N(Cc2ccncc2)C(c2cccc(O)c2)/C1=C(\O)c1ccc2c(c1)OCCO2 (stereo unspecified),-29,13,15*,-9,5,-1,6,7.4*,
Cc1ccc(-c2cnc(C(O)c3ccc(Cl)c(Cl)c3)[nH]2)cc1 (stereo unspecified),-21,·,-1,·,5,12,·,·,
COc1ccc(NS(=O)(=O)c2cccc(C(=O)O)c2)cc1,-7,4,0,2,1,3,·,·,
CC(C)CCNc1c(-c2cccs2)nc2ccccn12,-29,0,144*,10,-255,i,-8,-19,
Cc1cc(C(=O)NNC2CC(=O)N(c3ccc4ccccc4c3)C2=O)c(C)o1 (stereo unspecified),-7,4,0,-2,0,10,·,·,
COc1ccc(O)c(C(=O)c2cnn(C(=O)c3cc(C)oc3C)c2)c1,-27,0,40*,-4,-11,-18,174*,144*,
CCn1c(COc2ccc(C)cc2)nnc1SCC(=O)Nc1ccc(Oc2ccccc2)cc1,·,·,1,·,-1,-1,·,·,
O=[N+]([O-])c1ccc(N/N=C/c2ccc(O)c(O)c2O)c(S(=O)(=O)N2CCOCC2)c1,-40,·,0,14,7,14,·,·,
Cc1nc2nc(CCNS(=O)(=O)c3ccc(Cl)cc3)cn2nc1C,-13,0,24*,-5,-355,i,75*,75*,
CCCN1C(=O)c2ccccc2NC1c1cc(OC)c(OC)c(OC)c1 (stereo unspecified),-4,0,16*,34,-341,i,11,16*,
